Assay results taken from ChEMBL document CHEMBL4732088, “Identification and optimization of piperlongumine analogues as potential antioxidant and anti-inflammatory agents via activation of Nrf2” (Eur J Med Chem, 2021).
Calls of active or inactive are those of the source. The rule behind the calls is not given here.

Columns and labels:
PC-12 [1] = experiment: Neuroprotective activity against H2O2-induced cell damage in rat PC12 cells assessed as cell viability at 20 uM after 24 hrs by MTT assay (reference value: 46 +/- 4.12 %); assay type: functional; details: read-out: Activity
PC-12 [2] = experiment: Neuroprotective activity against 6-OHDA-induced cell damage in rat PC12 cells assessed as cell viability at 20 uM after 24 hrs by MTT assay (reference value: 45.23 +/- 4.37 %); assay type: functional; details: for viability at 20 µM: read-out: Activity
PC-12 [3] = experiment: Cytotoxicity against rat PC12 cells at 50 uM by MTT assay; assay type: cell-based; details: pc-12, 50 µM
Method in brief: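 Rat PC12 cells exposed to compounds at 50 μM; viability by MTT assay.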

PC-12 [4] = experiment: Upregulation of Nrf2 expression in rat PC12 cells at 20 uM after 24 hrs by Western blot analysis; assay type: functional, cell-based
Method in brief: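 Rat PC12 cells exposed to compound for 24 h. Nrf2 protein detected by western blot. Mean ± SD, n = 3.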

PC-12 [5] = experiment: Neuroprotective activity against H2O2-induced cell damage in rat PC12 cells at 20 uM after 24 hrs by MTT assay; assay type: functional, cell-based
PC-12 [6] = experiment: Neuroprotective activity against 6-OHDA-induced cell damage in rat PC12 cells at 20 uM after 24 hrs by MTT assay; assay type: functional, cell-based

| Structure (SMILES) | viability at 20 µM (PC-12 [1]) [%] | viability at 20 µM (PC-12 [2]) [%] | also measured |
| --- | --- | --- | --- |
| O=C(/C=C/c1ccc(C(F)(F)F)cc1)N1CCNC1=O | 67.7 | 65.3 | – |
| C=CC(=O)N1CCN(C(=O)/C=C/c2ccc(F)cc2)C1=O | 44 | 43.8 | Activity (PC-12 [3]): Toxic |
| CC(C)(C)C(=O)N1CCN(C(=O)/C=C/c2cccs2)C1=O | 69.2 | 68.2 | – |
| CN(C)C(=O)N1CCN(C(=O)/C=C/c2ccc(F)cc2)C1=O | 73.8 | 71.3 | – |
| CC(C)(C)C(=O)N1CCN(C(=O)/C=C/c2ccccc2F)C1=O | 72.4 | 72.3 | – |
| O=C(/C=C/c1ccc(F)cc1)N1CCN(C(=O)CCCl)C1=O | 43.2 | 37.1 | Activity (PC-12 [3]): Toxic |
| CC(C)(C)C(=O)N1CCN(C(=O)/C=C/c2ccc(Cl)cc2)C1=O | 72 | 71.1 | – |
| O=C(CCc1ccc(F)cc1)N1CCNC1=O | 53.6 | 56.3 | – |
| CC(C)(C)C(=O)N1CCN(C(=O)/C=C/c2ccc(F)cc2)C1=O | 73.6 | 72.2 | – |
| O=C(/C=C/c1ccc(F)cc1)N1CCNC1=O | 68.6 | 69.1 | Activity (PC-12 [4]): Active |
| CCN(C)C(=O)N1CCN(C(=O)CCc2ccc(F)cc2)C1=O | 59.5 | 62.5 | – |
| CC(C)(C)C(=O)N1CCN(C(=O)/C=C/c2ccco2)C1=O | 69.7 | 68.3 | – |
| O=C(/C=C/c1ccc(F)cc1)N1CCN(C(=O)c2ccccc2)C1=O | 63.3 | 60.3 | – |
| O=C(/C=C/c1cccs1)N1CCNC1=O | 65.2 | 64.2 | – |
| C=C(C)C(=O)N1CCN(C(=O)/C=C/c2ccc(F)cc2)C1=O | 38 | 30.2 | Activity (PC-12 [3]): Toxic |
| CC(C)(C)C(=O)N1CCN(C(=O)/C=C/c2cccc(Cl)c2)C1=O | 69.2 | 68.3 | – |
| CC(C)(C)C(=O)N1CCN(C(=O)/C=C/c2c(F)cccc2Cl)C1=O | – | 71.1 | – |
| CC(C)(C)C(=O)N1CCN(C(=O)/C=C/c2ccc(C(F)(F)F)cc2)C1=O | 72.5 | 71.1 | – |
| O=C(/C=C/c1ccccc1)N1CCNC1=O | – | – | Activity (PC-12 [5]): Active; Activity (PC-12 [6]): Active; Activity (PC-12 [2]): Active |

| Structure (SMILES) | viability at 20 µM (PC-12 [1]) [%] | viability at 20 µM (PC-12 [2]) [%] | also measured |
| --- | --- | --- | --- |
| O=C(/C=C/c1ccccc1)N1CCCNC1=O | – | – | Activity (PC-12 [5]): Active; Activity (PC-12 [6]): Active; Activity (PC-12 [2]): Active |
| O=C(/C=C/c1ccc(F)cc1)N1CCN(C(=O)N2CCCCC2)C1=O | 72.8 | 72.1 | – |
| CCCC(=O)N1CCN(C(=O)/C=C/c2ccc(F)cc2)C1=O | 70.2 | 69.3 | – |
| CC(C)(C)C(=O)N1CCN(C(=O)/C=C/c2cccc(F)c2)C1=O | 71 | 69.3 | – |
| CCC(=O)N1CCN(C(=O)/C=C/c2ccc(F)cc2)C1=O | 71.6 | 70.2 | – |
| CC(C)(C)C(=O)N1CCN(C(=O)/C=C/c2ccccc2Cl)C1=O | 70 | 69 | – |
| O=C(/C=C/c1ccco1)N1CCNC1=O | 64.1 | 60 | – |
| N#Cc1ccc(C(=O)N2CCN(C(=O)/C=C/c3ccc(F)cc3)C2=O)cc1 | 55.1 | 52.3 | Activity (PC-12 [3]): Toxic |
| CC(C)(C)C(=O)N1CCN(C(=O)/C=C/c2ccccc2)C1=O | 61.5 | 60.1 | – |
| CC(=O)N1CCN(C(=O)/C=C/c2ccc(F)cc2)C1=O | 70.4 | 72.3 | – |
| COc1cc(/C=C/C(=O)N2CCC=CC2=O)cc(OC)c1OC [PIPLARTINE] | – | – | Activity (PC-12 [3]): Toxic |
| CC(C)(C)C(=O)N1CCN(C(=O)/C=C/c2ccc3c(c2)OCO3)C1=O | 63.3 | 62.3 | – |
| O=C(/C=C/c1ccccc1)N1CCCCC1=O | – | – | Activity (PC-12 [5]): Active; Activity (PC-12 [6]): Active; Activity (PC-12 [2]): Active |
| O=C(/C=C/c1ccc(F)cc1)N1CCN(C(=O)c2cccs2)C1=O | 62.2 | 60.8 | – |
| CC(C)(C)C(=O)N1CCN(C(=O)/C=C/c2ccncc2)C1=O | 71.1 | 69.6 | – |
| CC(C)(C)C(=O)N1CCN(C(=O)/C=C/c2cccc3ccccc23)C1=O | 72.3 | 71.8 | – |
| CC(=O)N/C(=C\c1ccccc1)C(=O)N1CCN(C(=O)C(C)(C)C)C1=O | 72.7 | 71.2 | – |
| CC(C)(C)C(=O)N1CCN(C(=O)/C=C/c2ccc(C#N)cc2)C1=O | 71.4 | 71.1 | – |
